In brackets after ≈: the same amount, converted by molar mass.
Legend:
S. aureus ATCC 29,213 [1] = assay: MIC, broth microdilution; assay type: cell-based, Staphylococcus aureus; conditions: MHB II, 10^6 CFU/ml, 37 °C, 24 h, triplicate
Outline: (§1)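 Broth microdilution per CLSI. Strains were freshly plated on LB agar from glycerol stocks; the colistin-resistant lpxD mutant was plated on LB with 10 µg/ml colistin. Inoculum was 10^6 CFU/ml in Mueller Hinton broth II with two-fold dilutions of test compound from 100 to 0.10 µg/ml, incubated at 37 °C for 24 h. MIC was the lowest concentration with no growth.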

S. aureus MRSA USA 300 [2] = assay: MIC, broth microdilution; assay type: cell-based, Staphylococcus aureus; conditions: MHB II, 10^6 CFU/ml, 37 °C, 24 h, triplicate
Outline: as §1

[3] = tested on: P. aeruginosa ATCC 27,853; assay: MIC, broth microdilution; assay type: cell-based, Pseudomonas aeruginosa; conditions: MHB II, 10^6 CFU/ml, 37 °C, 24 h, triplicate
Outline: as §1

P. aeruginosa (ST175–1) [4] = assay: MIC, broth microdilution; assay type: cell-based, Pseudomonas aeruginosa; conditions: MHB II, 10^6 CFU/ml, 37 °C, 24 h, triplicate
Outline: as §1

A. baumannii ATCC 19,606 [5] = assay: MIC, broth microdilution; assay type: cell-based, Acinetobacter baumannii; conditions: MHB II, 10^6 CFU/ml, 37 °C, 24 h, triplicate
Outline: as §1

A. baumannii IB010 [6] = assay: MIC, broth microdilution; assay type: cell-based, Acinetobacter baumannii; conditions: MHB II, 10^6 CFU/ml, 37 °C, 24 h, triplicate
Outline: as §1

A. baumannii Ab-1 [7] = assay: MIC, broth microdilution; assay type: cell-based, Acinetobacter baumannii; conditions: MHB II, 10^6 CFU/ml, 37 °C, 24 h, triplicate
Outline: as §1

[8] = tested on: K. pneumoniae ATCC 43,816; assay: MIC, broth microdilution; assay type: cell-based, Klebsiella pneumoniae; conditions: MHB II, 10^6 CFU/ml, 37 °C, 24 h, triplicate
Outline: as §1

K. pneumoniae CG258 [9] = assay: MIC, broth microdilution; assay type: cell-based, Klebsiella pneumoniae; conditions: MHB II, 10^6 CFU/ml, 37 °C, 24 h, triplicate
Outline: as §1

E. coli ATCC 25,922 [10] = assay: MIC, broth microdilution; assay type: cell-based, Escherichia coli; conditions: MHB II, 10^6 CFU/ml, 37 °C, 24 h, triplicate
Outline: as §1

E. coli ESBL 1057.1 [11] = assay: MIC, broth microdilution; assay type: cell-based, Escherichia coli; conditions: MHB II, 10^6 CFU/ml, 37 °C, 24 h, triplicate
Outline: as §1

S. aureus ATCC 29,213 [12] = assay: Minimum bactericidal concentration; assay type: cell-based, Staphylococcus aureus; conditions: lowest concentration reducing at least 99.9 % of growth, plated on LB, 37 °C, 24 h, triplicate
S. aureus MRSA USA 300 [13] = assay: Minimum bactericidal concentration; assay type: cell-based, Staphylococcus aureus; conditions: lowest concentration reducing at least 99.9 % of growth, plated on LB, 37 °C, 24 h, triplicate
[14] = tested on: P. aeruginosa ATCC 27,853; assay: Minimum bactericidal concentration; assay type: cell-based, Pseudomonas aeruginosa; conditions: lowest concentration reducing at least 99.9 % of growth, plated on LB, 37 °C, 24 h, triplicate
P. aeruginosa (ST175–1) [15] = assay: Minimum bactericidal concentration; assay type: cell-based, Pseudomonas aeruginosa; conditions: lowest concentration reducing at least 99.9 % of growth, plated on LB, 37 °C, 24 h, triplicate
A. baumannii ATCC 19,606 [16] = assay: Minimum bactericidal concentration; assay type: cell-based, Acinetobacter baumannii; conditions: lowest concentration reducing at least 99.9 % of growth, plated on LB, 37 °C, 24 h, triplicate
A. baumannii IB010 [17] = assay: Minimum bactericidal concentration; assay type: cell-based, Acinetobacter baumannii; conditions: lowest concentration reducing at least 99.9 % of growth, plated on LB, 37 °C, 24 h, triplicate
A. baumannii Ab-1 [18] = assay: Minimum bactericidal concentration; assay type: cell-based, Acinetobacter baumannii; conditions: lowest concentration reducing at least 99.9 % of growth, plated on LB, 37 °C, 24 h, triplicate
[19] = tested on: K. pneumoniae ATCC 43,816; assay: Minimum bactericidal concentration; assay type: cell-based, Klebsiella pneumoniae; conditions: lowest concentration reducing at least 99.9 % of growth, plated on LB, 37 °C, 24 h, triplicate
K. pneumoniae CG258 [20] = assay: Minimum bactericidal concentration; assay type: cell-based, Klebsiella pneumoniae; conditions: lowest concentration reducing at least 99.9 % of growth, plated on LB, 37 °C, 24 h, triplicate
E. coli ATCC 25,922 [21] = assay: Minimum bactericidal concentration; assay type: cell-based, Escherichia coli; conditions: lowest concentration reducing at least 99.9 % of growth, plated on LB, 37 °C, 24 h, triplicate
E. coli ESBL 1057.1 [22] = assay: Minimum bactericidal concentration; assay type: cell-based, Escherichia coli; conditions: lowest concentration reducing at least 99.9 % of growth, plated on LB, 37 °C, 24 h, triplicate
[23] = tested on: 11 bacterial strains (S. aureus, P. aeruginosa, A. baumannii, K. pneumoniae, E. coli); assay: Antimicrobial activity screening, summary over groups of strains; assay type: cell-based; conditions: 50 µg/ml screen; all strains, Gram-negative and Gram-positive
11 bacterial strains = assay: MBC, summary over all strains; assay type: cell-based; conditions: highest value over all strains, converted to molar
Outline: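 The no-peptide growth well, serially diluted and plated, served as reference. Percent growth was calculated from CFU counts; MBC was the lowest concentration giving ≥99.9 % reduction (CLSI). Triplicate.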

K. pneumoniae CG258 [24] = assay: Time-kill assay; assay type: cell-based, Klebsiella pneumoniae; conditions: 24 h
Outline: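 Broth without compound was the growth control. Samples taken at 0, 3, 6 and 24 h were diluted and plated on MH II agar for CFU counts. Each curve was run at least in duplicate.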

P. aeruginosa ST175–1 = assay: Inhibition of biofilm formation; assay type: cell-based, Pseudomonas aeruginosa; conditions: ¼ MIC
Outline: (§2)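 Medium was discarded, wells washed with PBS, and biofilm stained with 1 % crystal violet for 15 min at room temperature. After two PBS washes, stain was eluted in 70 % ethanol and read at 595 nm. SBF = (OD595 − OD595 […])/OD600: weak ≤0.5, moderate 0.5–1, strong >1. Triplicate; Kruskal-Wallis with Dunn's test.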

A. baumannii ATCC 19,606 [25] = assay: Inhibition of biofilm formation; assay type: cell-based, Acinetobacter baumannii; conditions: ¼ MIC
Outline: as §2

A. baumannii Ab-1 [26] = assay: Inhibition of biofilm formation; assay type: cell-based, Acinetobacter baumannii; conditions: ¼ MIC
Outline: as §2

[27] = tested on: K. pneumoniae ATCC 43,816; assay: Inhibition of biofilm formation; assay type: cell-based, Klebsiella pneumoniae; conditions: ¼ MIC
Outline: as §2

K. pneumoniae CG258 [28] = assay: Inhibition of biofilm formation; assay type: cell-based, Klebsiella pneumoniae; conditions: ¼ MIC
Outline: as §2

Stability in human serum = assay type: in vitro ADME; conditions: 25 % (v/v)
Outline: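 Test compound was added to RPMI with human serum pre-equilibrated at 37 °C, giving 333.33 µM final compound and 25 % (v/v) final serum. Mixtures were stirred at 37 °C for 10, 30, 45 or 60 min. Proteins were precipitated with 96 % ethanol, cooled at 4 °C for 15 min and spun at 14,000 g. Supernatants were run on C18 RP-HPLC (TFA/CH3CN gradient, 220 nm); degradation was taken from loss of native peak area. Duplicate.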

[29] = tested on: Galleria mellonella larvae; assay: In vivo toxicity in Galleria mellonella larvae; conditions: G. mellonella larvae, 50 µg/larvae (10 μl of 5 mg/ml), 30 °C, N=10 per group
Outline: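 Sixth-instar Galleria mellonella larvae (200–300 mg) were held in sawdust at 4 °C until use. Groups of ten were injected with 10 μl of test compound, colistin or 0.9 % NaCl saline control into the second rear proleg, then kept at 30 °C.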

erythrocytes = conditions: percent hemolysis at 150 μM (table footnote); ref Oddo et al., 2016; cited from earlier work

Row | Compound | MIC (S. aureus ATCC 29,213 [1]) | MIC (S. aureus MRSA USA 300 [2]) | MIC [3] | MIC (P. aeruginosa (ST175–1) [4]) | MIC (A. baumannii ATCC 19,606 [5]) | MIC (A. baumannii IB010 [6]) | MIC (A. baumannii Ab-1 [7]) | MIC [8] | MIC (K. pneumoniae CG258 [9]) | MIC (E. coli ATCC 25,922 [10]) | MIC (E. coli ESBL 1057.1 [11]) | MBC (S. aureus ATCC 29,213 [12]) | MBC (S. aureus MRSA USA 300 [13]) | MBC [14] | MBC (P. aeruginosa (ST175–1) [15]) | MBC (A. baumannii ATCC 19,606 [16]) | MBC (A. baumannii IB010 [17]) | MBC (A. baumannii Ab-1 [18]) | MBC [19] | MBC (K. pneumoniae CG258 [20]) | further results
1 | CC[C@H](C)[C@H](NC(=O)[C@H](CCCCN)NC(=O)[C@H](CCCCN)NC(=O)[C@H](Cc1ccccc1)NC(=O)[C@H](CC(C)C)NC(=O)[C@@H](CCCCN)NC(=O)[C@@H](N)CCCCN)C(=O)N[C@@H](CC(C)C)C(=O)N[C@@H](CCCCN)C(=O)N[C@@H](Cc1ccc(O)cc1)C(=O)N[C@@H](CC(C)C)C(N)=O [BP145] | 50 µg/mL (≈ 35.2 µM) | 50 µg/mL (≈ 35.2 µM) | 50 µg/mL (≈ 35.2 µM) | 50 µg/mL (≈ 35.2 µM) | 6.25 µg/mL (≈ 4.4 µM) | 25 µg/mL (≈ 17.6 µM) | 12.5 µg/mL (≈ 8.8 µM) | 25 µg/mL (≈ 17.6 µM) | 12.5 µg/mL (≈ 8.8 µM) | 6.25 µg/mL (≈ 4.4 µM) | 12.5 µg/mL (≈ 8.8 µM) | 50 µg/mL (≈ 35.2 µM) | 50 µg/mL (≈ 35.2 µM) | 50 µg/mL (≈ 35.2 µM) | 50 µg/mL (≈ 35.2 µM) | 12.5 µg/mL (≈ 8.8 µM) | 25 µg/mL (≈ 17.6 µM) | 12.5 µg/mL (≈ 8.8 µM) | 25 µg/mL (≈ 17.6 µM) | 12.5 µg/mL (≈ 8.8 µM) | MBC (E. coli ATCC 25,922 [21]): 6.25 µg/mL (≈ 4.4 µM); MBC (E. coli ESBL 1057.1 [22]): 12.5 µg/mL (≈ 8.8 µM); growth inhibition of all the strains [23]: ≈ 90%; highest MBC observed (11 bacterial strains): 35 µM; bactericidal activity in time-kill assay (K. pneumoniae CG258 [24]; peptide at 2× MIC): bactericidal; SBF index compared to BP607 (P. aeruginosa ST175–1): reduced SBF indices compared to BP607; SBF index compared to BP607 (A. baumannii ATCC 19,606 [25]): reduced SBF indices compared to BP607; SBF index compared to BP607 (A. baumannii Ab-1 [26]): reduced SBF indices compared to BP607; SBF index compared to BP607 [27]: reduced SBF indices compared to BP607; biofilm formation (K. pneumoniae CG258 [28]): inhibited biofilm formation; remaining at 1 h, 333.33 µM (Stability in human serum): 35%; survival after 24h [29]: 70%
2 | CC[C@@H](C)[C@@H](NC(=O)[C@@H](CCCCN)NC(=O)[C@@H](CCCCN)NC(=O)[C@@H](Cc1ccccc1)NC(=O)[C@@H](CC(C)C)NC(=O)[C@@H](CCCCN)NC(=O)[C@H](N)CCCCN)C(=O)N[C@H](CC(C)C)C(=O)N[C@H](CCCNC(=N)N)C(=O)N[C@H](Cc1ccc(O)cc1)C(=O)N[C@H](CC(C)C)C(N)=O [BP607, reference compound] | 50 µg/mL (≈ 34.5 µM) | 50 µg/mL (≈ 34.5 µM) | 25 µg/mL (≈ 17.3 µM) | 50 µg/mL (≈ 34.5 µM) | 3.13 µg/mL (≈ 2.16 µM) | 25 µg/mL (≈ 17.3 µM) | 6.25 µg/mL (≈ 4.31 µM) | 12.5 µg/mL (≈ 8.63 µM) | 12.5 µg/mL (≈ 8.63 µM) | 6.25 µg/mL (≈ 4.31 µM) | 12.5 µg/mL (≈ 8.63 µM) | 50 µg/mL (≈ 34.5 µM) | 50 µg/mL (≈ 34.5 µM) | 25 µg/mL (≈ 17.3 µM) | 100 µg/mL (≈ 69 µM) | 6.25 µg/mL (≈ 4.31 µM) | 50 µg/mL (≈ 34.5 µM) | 6.25 µg/mL (≈ 4.31 µM) | 12.5 µg/mL (≈ 8.63 µM) | 12.5 µg/mL (≈ 8.63 µM) | MBC (E. coli ATCC 25,922 [21]): 6.25 µg/mL (≈ 4.31 µM); MBC (E. coli ESBL 1057.1 [22]): 12.5 µg/mL (≈ 8.63 µM); growth inhibition of all the strains [23]: ≈ 90%; bactericidal activity in time-kill assay (K. pneumoniae CG258 [24]; peptide at 2× MIC): bactericidal; bactericidal activity in time-kill assay (K. pneumoniae CG258 [24]; peptide at the MIC): maintained this bactericidal effect; mortality after 24h [29]: 80%; Hemolysis (erythrocytes): 42%

From paper PMC11904594 (Current Research in Microbial Sciences, 2025)
